MC4R antag cAMP: blocks human MC4R cAMP signaling. P32245. actives 0.48% (n = 360,000). inhibition, % at 6.5 µM. AID 540295. MC4R-expressing cells, MTII-stimulated cAMP, LANCE TR-FRET;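 active = inhibition above its plate's cutoff, the mean of tested wells on that plate plus 3 SD, cut at about 29% in these data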;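 note: 0% = Melanotan II alone and 100% = Melanotan II plus saturating MCL0020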
Target sequence (P32245 whole entry, looked up): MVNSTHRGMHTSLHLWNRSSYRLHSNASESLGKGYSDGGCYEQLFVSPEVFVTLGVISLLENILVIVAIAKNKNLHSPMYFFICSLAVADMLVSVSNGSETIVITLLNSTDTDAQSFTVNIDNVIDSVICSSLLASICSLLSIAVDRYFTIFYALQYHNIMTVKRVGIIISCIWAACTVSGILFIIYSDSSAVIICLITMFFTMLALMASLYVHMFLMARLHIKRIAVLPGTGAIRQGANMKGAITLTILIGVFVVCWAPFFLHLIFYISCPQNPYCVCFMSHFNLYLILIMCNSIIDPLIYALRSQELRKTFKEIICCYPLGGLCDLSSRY
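System: U2OS cells stably expressing human melanocortin 4 receptor (MC4R). Reagent: Melanotan II challenge after compound preincubation. Doses: 6.5 µM. Times: 30-min compound, 1-h challenge, 1-h detection, room temperature. Measured by: TR-FRET with Eu-cAMP and labeled anti-cAMP, 671 nm. Replicates: singlicate.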
NR1D1 modulator: modulators of human Rev-erb alpha DNA binding; P20393; Rev-erbα–FITC-DNA binding, fluorescence polarization, 90 min; activity, % at 10 µM; actives 0.79% (n = 370,000); AID 1259318;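 active = activity above about 14%, limit read from the data; passing the limit was not always enough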;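 note: 0% = DMSO wells with 35 nM protein and 100% = DMSO wells with 750 nM protein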
PG9 Ab binder: PG9 antibody binding by small molecule. TR-FRET gp120-PG9 antibody binding. inhibition, % at 6.7 µM. actives 0.43% (n = 360,000); in the data active = inhibition above about 8.5%
MC4R barr agon: activates human MC4R beta-arrestin recruitment; actives 0.98% (n = 360,000); AID 540308; activation, % at 8.9 µM; U2OS MC4R beta-arrestin complementation, luminescence; percent of melanotan II response, DMSO zero; P32245;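 active = activation above a per-plate cutoff, the mean activation of sample wells on that plate plus 3 SD, cut at about 8% in these data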
NR2E3 ag-1: NR2E3 (human) agonism | GST-NR2E3/biotin-RetCOR TR-FRET, 1536-well | inhibition of corepressor binding, % at 4.78 µM | actives 0.12% (n = 320,000) | AID 2300;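 active = percent inhibition above the cutoff of mean plus 3 SD of all tested compounds, set per screening campaign, cut at about 20% in these data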;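 note: 0% = DMSO wells and 100% = biotin wells as full block of FRET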
Target sequence (Q9Y5X4 whole entry, looked up): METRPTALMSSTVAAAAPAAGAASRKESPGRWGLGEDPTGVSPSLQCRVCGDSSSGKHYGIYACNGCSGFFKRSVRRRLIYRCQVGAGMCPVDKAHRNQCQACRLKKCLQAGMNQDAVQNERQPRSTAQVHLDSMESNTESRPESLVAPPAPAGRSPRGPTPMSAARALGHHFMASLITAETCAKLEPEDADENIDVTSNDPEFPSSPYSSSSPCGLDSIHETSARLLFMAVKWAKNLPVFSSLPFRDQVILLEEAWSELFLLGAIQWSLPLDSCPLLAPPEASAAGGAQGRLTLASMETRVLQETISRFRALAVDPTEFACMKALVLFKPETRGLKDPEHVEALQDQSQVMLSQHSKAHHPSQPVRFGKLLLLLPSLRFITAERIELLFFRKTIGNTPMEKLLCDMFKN
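Assay system: NR2E3–RetCOR corepressor complex. Quantity: 1.35 nM GST-NR2E3. Buffer or medium: pH 7.5 Tris-based buffer. Reagent: biotinylated RetCOR corepressor at 7 nM final. Schedule: 5 h at 4 °C. Detection: TR-FRET, emission read at 617 and 671 nm. Replicates: one well per compound, singlicate testing.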
NR2E3 ag-2: activates human NR2E3 receptor; inhibition of corepressor binding, % at 3.98 µM; AID 602229; actives 0.35% (n = 360,000); CHO-S Gal4-NCOR/VP16-NR2E3 two-hybrid, luciferase;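 active = inhibition above the mean of all tested compounds plus 3 SD, cut at about 70% in these data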;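 note: 0% = DMSO with NR2E3 transfected cells and 100% = cells lacking NR2E3 construct; higher means lower luciferase signal from less NR2E3 corepressor binding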
MC4R barr conf: human MC4R beta-arrestin agonism confirmation | shares compounds with MC4R barr agon | actives 31% (n = 2,400) | activation, % at 8.9 µM | AID 602192 | U2OS MC4R beta-arrestin recruitment, luminescence; scaled DMSO 0%, Melanotan II 100%;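 active = mean activation across replicates above the hit cutoff set in the earlier primary screen, cut at about 8% in these data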
MOR-DOR barr ag: activates mu-delta opioid heterodimer, MC4R agonist counter-screen; actives 5.8% (n = 2,400); U2OS PathHunter beta-arrestin, beta-gal luminescence; percent of deltorphin B response, DMSO zero; shares compounds with MC4R barr agon; activation, % at 9.2 µM; AID 602194;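 active = mean activation across replicates exceeds the hit threshold derived in the earlier primary screen, cut at about 18% in these data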;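 note: 100% = deltorphin B at 0.9 µM final and 0% = DMSO alone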
NR2E3 ag conf: confirmation of human NR2E3 agonists. shares compounds with NR2E3 ag-2. CHO-S mammalian two-hybrid NR2E3-NCOR, luciferase luminescence. inhibition, % at 3.98 µM. actives 51% (n = 2,300);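 active = average inhibition above a cutoff equal to the mean inhibition of all tested compounds plus one SD, cut at about 70% in these data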;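 note: 0% = DMSO in NR2E3 cells and 100% = DMSO in cells lacking NR2E3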
VP16 counter: reduces GAL4-VP16 reporter signal in NR2E3 counterscreen; inhibition, % at 3.98 µM; AID 624379; actives 29% (n = 2,300); CHO-S GAL4-VP16 luciferase reporter, luminescence; shares compounds with NR2E3 ag-2;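 active = mean inhibition above a cutoff equal to the average over all tested compounds plus one standard deviation, cut at about 70% in these data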;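 note: luciferase from a UAS reporter driven by GAL4-VP16 transactivation; 0% = DMSO with VP16-transfected cells and 100% = DMSO with cells lacking VP16; higher means less reporter light so more repression of VP16 activity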
Starred values were filed as active, the others as inactive; · = not tested or not shown. Sampled rows, rich in hits. Any-hit rate of the full collection: about 2.7%.

SMILES	MC4R antag cAMP	NR1D1 modulator	PG9 Ab binder	MC4R barr agon	NR2E3 ag-1	NR2E3 ag-2	NR2E3 ag conf	VP16 counter	others
NC(=O)c1ccc(N=Cc2c(O)n(Cc3ccco3)c(=O)[nH]c2=O)cc1	-10.4	-26.3	0.1	0.9	7.2	-24.4	·	·
CCN(CC)c1ccc(N=Cc2c(O)n(Cc3ccco3)c(=O)[nH]c2=O)cc1	12.6	-1.0	-1.8	11.3*	-5.3	-5.1	·	·	MC4R barr conf=-0.7;MOR-DOR barr ag=4.7
CC[C@@H](CO)NC(=O)[C@@H]1C=C2c3cccc4c3c(cn4C)C[C@H]2N(C)C1	-9.6	4.5	-11.4	-0.9	2.1	0.7	·	·
NS(=O)(=O)c1ccc(N=Cc2c(O)n(C3CCCCC3)c(=O)n(C3CCCCC3)c2=O)cc1	2.3	5.4	-0.2	-0.3	0.6	-15.9	·	·
OCc1cnc[nH]1	-2.3	5.2	0.6	1.0	0.5	-1.6	·	·
CCOc1cc2c(cc1OCC)-n1cccc1C(c1ccc(OC(F)F)cc1)NC2 (stereo not drawn)	-3.5	-6.9	-0.9	0.3	-5.3	-10.9	·	·
O=c1oc2ccccc2c(O)c1C(c1ccc([N+](=O)[O-])cc1)c1c(O)c2ccccc2oc1=O	-7.7	-5.0	-0.2	-1.3	·	10.4	·	·
CC1(C)C[C@H]2C=C(C=O)[C@]3(C=O)C[C@]3(C)[C@H]2C1	14.9	-0.4	-0.1	3.1	3.3	18.1	·	·
O=P(NC(c1ccccc1)c1ccccc1)(Oc1ccccc1)Oc1ccccc1	1.1	4.9	0.0	11.3*	-0.5	-0.7	·	·	MC4R barr conf=-0.4;MOR-DOR barr ag=8.4
CC(C)CCNC(=O)c1c(N)n(Cc2ccc3c(c2)OCO3)c2nc3ccccc3nc12	-4.1	5.7	-1.8	13.4*	3.6	-7.5	·	·	MC4R barr conf=8.4*;MOR-DOR barr ag=4.1
CC(=O)O[C@H]1C[C@@H]2OC3C=C(C)CCC3(C)[C@@]1(C)[C@@]21CO1 (stereo partly drawn)	-2.8	-4.9	-1.7	-0.3	·	101.2*	98.4*	97.3*
NC(=O)c1cn(C2OC(CO)C(O)C2O)c2ncnc(N)c12 (stereo not drawn)	15.7	-1.2	-1.0	-0.5	-0.6	101.4*	99.1*	98.6*
CC(=O)OC1CC2OC3C=C(C)CCC3(C)C1(C)C21CO1 (stereo not drawn)	1.1	-2.7	-0.8	0.0	·	101.5*	99.5*	97.8*
CC(C)CNC(=O)c1c(N)n(Cc2ccc3c(c2)OCO3)c2nc3ccccc3nc12	-3.5	6.5	0.5	10.7*	7.5	-34.4	·	·	MC4R barr conf=9.2*;MOR-DOR barr ag=3.6
CC(C)Cc1nc(N2CCNCC2)c(C#N)c2c1CCC2	7.8	3.8	-0.8	4.7	-1.4	-15.7	·	·
CC[C@@H](CO)C1CC2NC3CC4(c5ccccc5N(C)[C@@H]24)C(O)C31 (stereo partly drawn)	-4.1	-0.5	0.7	-0.9	5.3	-0.1	·	·
CC(C)(C)c1cc(OC(=O)Cc2ccccc2)ccc1O	2.6	-1.0	-0.5	10.4*	3.1	15.2	·	·	MC4R barr conf=6.3;MOR-DOR barr ag=13.6
COC(=O)C1=C(c2ccc(-c3ccccc3)c(F)c2)C[C@@H]2CC[C@H]1N2C(=O)N1CCCCC1	7.8	-3.0	-1.5	-1.3	2.2	36.9	·	·
CC1CCOC(=O)C=CC=CC(=O)OC2CC3OC4C5OC5(C)C(O)CC4(COC(=O)C1O)C2(C)C31CO1 (stereo not drawn)	3.0	3.0	-0.5	-1.4	·	102.4*	99.0*	98.9*
CC1=CC(C)CC(C)OC(=O)CC(c2ccc(O)cc2)NC(=O)C(Cc2c(Br)[nH]c3ccccc23)N(C)C(=O)C(C)NC(=O)C(C)C1 (stereo not drawn)	-0.8	7.0	-1.0	-0.9	·	64.2	58.0	62.8
O=C(C(Cc1ccccc1)NS(=O)(=O)c1cccc2nsnc12)N1CCC2(CC1)OCCO2 (stereo not drawn)	6.9	0.4	0.7	-0.8	2.6	11.4	·	·
Nc1ccc(C2(c3ccc(N)cc3)c3ccccc3-c3ccccc32)cc1	-4.3	4.5	2.9	70.3*	-3.4	5.0	·	·	MC4R barr conf=44.9*;MOR-DOR barr ag=15.0
C[C@@H]1C(=O)O[C@@H]2[C@H](O)C34[C@@H]5OC(=O)C3(O[C@H]3OC(=O)[C@H](O)C34[C@H](C(C)(C)C)[C@H]5O)[C@@]12O (stereo partly drawn)	-7.4	0.3	-0.1	-1.8	1.5	18.1	·	·
CC(O)C1C=CC=CC(=O)OC2CC3OC4C5OC5(C)C(O)CC4(COC(=O)C(O)C(C)CCO1)C2(C)C31CO1 (stereo not drawn)	-4.8	5.3	-0.9	-1.2	·	91.7*	94.2*	65.9
C=C1C(=O)O[C@H]2[C@H]1[C@H](OC(=O)CC(=O)O[C@@H]1C[C@@H](C)[C@@H]3C=CC(=O)[C@@]3(C)[C@H]3OC(=O)C(=C)[C@H]13)C[C@@H](C)[C@H]1C=CC(=O)[C@]12C	0.9	6.4	-1.6	-3.0	-0.1	78.1*	88.9*	73.2*
SMILES	MC4R antag cAMP	NR1D1 modulator	PG9 Ab binder	MC4R barr agon	NR2E3 ag-1	NR2E3 ag-2	NR2E3 ag conf	VP16 counter	others
O=S(=O)(O)C(=Cc1ccccc1)c1ccccc1 (tested in a mixture with another compound)	3.4	-7.3	0.1	-1.6	·	-27.9	·	·
C=C1C(=O)O[C@@H]2C[C@@H](C)[C@@H]3C4OC4C(=O)[C@@]3(C)[C@@H](O)[C@H]12 (stereo partly drawn)	-13.2	4.1	1.0	-0.2	-3.8	76.6*	-10.8	2.4
N#Cc1cn(C2OC(CO)C(O)C2O)c2ncnc(N)c12 (stereo not drawn)	6.6	-4.8	-2.4	0.8	·	97.5*	99.6*	83.5*
COc1ccccc1OP(=O)(Nc1ccc(Br)cc1)Oc1ccccc1OC	5.4	4.3	-1.8	18.2*	1.6	-1.8	·	·	MC4R barr conf=-1.4;MOR-DOR barr ag=7.6
COC(=O)C1=C(c2ccc(-c3ccccc3)c(F)c2)C[C@@H]2CC[C@H]1N2C(=O)N1CCC(O)CC1	10.8	0.4	-1.3	2.0	2.8	14.2	·	·
COC(=O)C1=C(c2cccc(OC)c2OC)C[C@@H]2CC[C@H]1N2C(=O)NC(C)C	0.6	-4.1	-1.0	-1.0	3.0	1.8	·	·
Cc1ccc(C)c(Cn2c(C(=O)O)c(C=O)c3ccccc32)c1	4.3	2.2	-1.9	1.1	-0.5	-16.2	·	·
